{"source": "paper PMC3336105", "about": "(Journal of Medicinal Chemistry, 2008)", "key": {"PSMA": {"biological_target": "PSMA (Homo sapiens, UniProt Q04609)", "sequence (Q04609 whole entry)": "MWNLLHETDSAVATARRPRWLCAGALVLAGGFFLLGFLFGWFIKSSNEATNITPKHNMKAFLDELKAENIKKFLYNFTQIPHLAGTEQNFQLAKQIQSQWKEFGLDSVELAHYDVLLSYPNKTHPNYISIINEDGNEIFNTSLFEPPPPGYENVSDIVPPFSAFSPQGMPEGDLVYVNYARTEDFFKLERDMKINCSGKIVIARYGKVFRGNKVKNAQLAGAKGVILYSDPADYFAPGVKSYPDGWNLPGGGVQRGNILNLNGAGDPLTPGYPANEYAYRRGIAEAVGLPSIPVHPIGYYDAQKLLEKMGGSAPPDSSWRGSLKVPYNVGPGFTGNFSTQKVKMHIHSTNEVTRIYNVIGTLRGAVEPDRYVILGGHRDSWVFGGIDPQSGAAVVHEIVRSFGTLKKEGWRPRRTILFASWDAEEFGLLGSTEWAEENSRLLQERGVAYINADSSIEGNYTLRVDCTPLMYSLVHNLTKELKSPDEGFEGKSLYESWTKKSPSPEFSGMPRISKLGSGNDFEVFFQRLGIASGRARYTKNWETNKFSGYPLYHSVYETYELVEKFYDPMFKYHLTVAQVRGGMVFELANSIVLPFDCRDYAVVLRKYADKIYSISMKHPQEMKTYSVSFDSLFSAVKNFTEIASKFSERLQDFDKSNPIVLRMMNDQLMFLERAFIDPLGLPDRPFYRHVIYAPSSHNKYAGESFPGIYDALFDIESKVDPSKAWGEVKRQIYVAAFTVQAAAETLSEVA", "experiment": "NAALADase assay", "type": "biochemical"}, "[1]": {"experiment": "Electronic / fluorescence properties", "type": "physicochemical", "how_it_was_run": "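Test compound (Re tricarbonyl complex) dissolved in ethylene glycol, measured under air or after argon purging. […] Lifetime was measured by a frequency-domain method with 370 nm LED excitation and 540–600 nm bandpass collection. Quantum yield was obtained by the optically dilute method against aerated aqueous [Ru(bpy)3]Cl2 (φ = 0.028, excitation 455 nm).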"}, "PSMA+ PC3 PIP cells": {"system": "PSMA+ PC3 PIP cells", "experiment": "In vitro fluorescence microscopy in PC3 PIP and PC3 flu cells", "type": "cell-based, human", "details": "excitation 494 nm, emission 628 nm", "how_it_was_run": "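PC3 PIP and PC3 flu cells (10000 per well) were attached overnight at 37 °C in 5% CO2. […] Wells were washed with warm medium for 30 s, mounted, dried 20 min, held overnight at 4 °C, then imaged.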"}, "[2]": {"details": "LNCaP cell extracts, Cheng–Prusoff conversion"}}, "note": "Where two headings read alike, the source gives them in different places."}
{"compound": "O=C(O)CCC(NC(=O)NC(CCCCNC(=O)CCCCCCC(=O)NC(CCCCN(Cc1ccccn1)Cc1ccccn1)C(=O)O)C(=O)O)C(=O)O", "note": "(centres unmarked) [Compound L1, 2-[3-(5-{7-[5-(Bis-pyridin-2-ylmethyl-amino)-1-carboxy-pentylcarbamoyl]-heptanoylamino}-1-carboxy-pentyl)-ureido]-pentanedioic Acid]", "values": [{"measurement": "Ki", "setting": "PSMA", "result": 15.2, "unit": "nM"}]}
{"compound": "O=C(O)CCC(NC(=O)NC(CCCCNC(=O)CCCCCCC(=O)NC(CCCCN(Cc1ccccn1)Cc1ccccn1)C(=O)O)C(=O)O)C(=O)O.[Br-].[C-]#[O+].[C-]#[O+].[C-]#[O+].[Re+]", "note": "(stereo not drawn) [ReL1, Tricarbonyl (2-[3-(5-{7-[5-(bis-pyridin-2-ylmethyl-amino)-1-carboxy-pentylcarbamoyl]-heptanoylamino}-1-carboxy-pentyl)-ureido]-pentanedioic acid) rhenium bromide]", "values": [{"measurement": "Ki", "setting": "PSMA; [2]", "result": 10.8, "unit": "nM"}]}
{"compound": "O=C(O)CCC(NC(=O)NC(CCCCNC(=O)CCCCCCC(=O)NCCCCCCN(Cc1ccccn1)Cc1ccccn1)C(=O)O)C(=O)O.[Br-].[C-]#[O+].[C-]#[O+].[C-]#[O+].[Re+]", "note": "(stereo not drawn) [ReL7, Tricarbonyl(2-[3-(5-{7-[6-(Bis-pyridin-2-ylmethyl-amino)-hexylcarbamoyl]-heptanoylamino}-1-carboxy-pentyl)-ureido]-pentanedioic acid)rhenium bromide]", "values": [{"measurement": "Ki", "setting": "PSMA; [2]", "result": 2.06, "unit": "nM"}]}
{"compound": "O=C(O)CCC(NC(=O)NC(CCCCNC(=O)CCCCCCC(=O)NC(CCCCN(Cc1ccc2ccccc2n1)Cc1ccc2ccccc2n1)C(=O)O)C(=O)O)C(=O)O.[Br-].[C-]#[O+].[C-]#[O+].[C-]#[O+].[Re+]", "note": "(stereo not drawn) [ReL2, Tricarbonyl(2-[3-(5-{7-[5-(bis-quinolin-2-ylmethyl-amino)-1-carboxy-pentylcarbamoyl]-heptanoylamino}-1-carboxy-pentyl)-ureido]-pentanedioic acid) rhenium bromide]", "values": [{"measurement": "extinction coefficient", "setting": "[1]; at 321 nm", "result": 17200, "unit": "M⁻¹"}, {"measurement": "absorbance maximum", "setting": "[1]; electronic spectrum", "result": 321, "unit": "nm"}, {"measurement": "fluorescence quantum yield", "setting": "[1]; ethylene glycol under argon", "result": 0.018}, {"measurement": "fluorescence emission", "setting": "[1]; excitation at 321 nm", "result": 550, "unit": "nm"}, {"measurement": "fluorescence lifetime", "setting": "[1]; λem = 550 nm, ethylene glycol under argon", "result": 11.8, "unit": "μs"}, {"measurement": "fluorescent signal in live cells (internalization)", "setting": "PSMA+ PC3 PIP cells", "result": "weak but observable fluorescent signal"}, {"measurement": "Ki", "setting": "PSMA; [2]", "result": 0.5, "unit": "nM"}, {"measurement": "PSMA inhibitory activity, fold higher than ReL1", "setting": "PSMA; relative to ReL1", "result": 20, "unit": "fold"}]}
{"compound": "O=C(O)CCC(NC(=O)NC(CCCCNC(=O)CCCCCCC(=O)NC(CCCCN(Cc1ccc2ccccc2n1)Cc1ccc2ccccc2n1)C(=O)O)C(=O)O)C(=O)O", "note": "(centres unmarked) [Compound L2, 2-[3-(5-{7-[5-(Bis-quinolin-2-ylmethyl-amino)-1-carboxy-pentylcarbamoyl]-heptanoylamino}-1-carboxy-pentyl)-ureido]-pentanedioic acid]", "values": [{"measurement": "Ki", "setting": "PSMA; [2]", "result": 0.17, "unit": "nM"}]}
{"compound": "O=C(O)CCC(NC(=O)NC(CCCCNC(=O)CCCCCCC(=O)NCCCCC(C(=O)O)N(Cc1ccccn1)Cc1ccccn1)C(=O)O)C(=O)O.[Br-].[C-]#[O+].[C-]#[O+].[C-]#[O+].[Re+]", "note": "(stereo not drawn) [ReL3, Tricarbonyl(2-[3-(5-{7-[5-(bis-pyridin-2-ylmethyl-amino)-5-carboxy-pentylcarbamoyl]-heptanoylamino}-1-carboxy-pentyl)-ureido]-pentanedioic acid)rehenium bromide]", "values": [{"measurement": "Ki", "setting": "PSMA; [2]", "result": 10.3, "unit": "nM"}]}
{"compound": "O=C(O)CCC(NC(=O)NC(CCCCNC(=O)CCCCCCCN(Cc1ccccn1)Cc1ccccn1)C(=O)O)C(=O)O.[Br-].[C-]#[O+].[C-]#[O+].[C-]#[O+].[Re+]", "note": "(stereo not drawn) [ReL5, Tricarbonyl(2-(3-{5-[8-(bis-pyridin-2-ylmethyl-amino)-octanoylamino]-1-carboxy-pentyl}-ureido)-pentanedioic acid)rhenium bromide]", "values": [{"measurement": "Ki", "setting": "PSMA; [2]", "result": 0.91, "unit": "nM"}]}
{"compound": "O=C(O)CCC(NC(=O)NC(CCCCN(Cc1ccccn1)Cc1ccccn1)C(=O)O)C(=O)O.[Br-].[C-]#[O+].[C-]#[O+].[C-]#[O+].[Re+]", "note": "(stereo not drawn) [ReL6, Tricarbonyl(2-{3-[5-(bis-pyridin-2-ylmethyl-amino)-1-carboxy-pentyl]-ureido}-pentanedioic acid)rhenium bromide]", "values": [{"measurement": "PSMA inhibitory activity (in words)", "setting": "PSMA", "result": "very low PSMA inhibitory activity, the lowest in the entire series"}, {"measurement": "Ki", "setting": "PSMA; [2]", "result": 200, "unit": "nM"}]}
{"compound": "O=C(O)CCC(NC(=O)NC(CCCCNC(=O)CCCCCCCN(Cc1ccccn1)Cc1ccccn1)C(=O)O)C(=O)O", "note": "(centres unmarked) [Compound L5, 2-(3-{5-[8-(Bis-pyridin-2-ylmethyl-amino)-octanoylamino]-1-carboxy-pentyl}-ureido)-pentanedioic Acid]", "values": [{"measurement": "PSMA inhibitory activity (in words)", "setting": "PSMA", "result": "low nanomolar"}]}
